Source: publication PMC2413043 (The Journal of Experimental Medicine, 2008)
Numbering of substitutions follows the chain as printed. Names may count otherwise. “And” between values parts separate entries of the source, which are not always exact repeats. Identical values can stand only once. “Also recorded” adds a separate entry of the source.

Columns and labels:
RAW macrophages = assay: Cytotoxicity of MAPK inhibitors; assay type: cell-based, mouse; conditions: unpublished data
NOS2 = NOS2 protein levels by immunoblot in RAW cells; assay type: cell-based, mouse; conditions: macrophages, TLR agonist 16 h
In short: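 RAW 264.7 cells were handled in two ways. For agonist response, cells were exposed to the TLR agonists PGN, poly(I:C), LPS or E. coli for 16 h, with or without TSA. For TSA dose-response, cells were pretreated with increasing TSA for 1 h, then given LPS 100 ng/ml for 6 h, with ERα as the blot control. In both, lysates were immunoblotted for NOS2.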

p300 HAT domain = assay: In vitro acetylation of MKP-1 docking domain peptides by p300; assay type: biochemical; conditions: recombinant p300 HAT domain, labelled acetyl-CoA, 30°C 10 min, autoradiography
phospho-p38 = assay: Dephosphorylation of recombinant phospho-p38 by recombinant MKP-1; assay type: biochemical; conditions: for dephosphorylation of phospho-p38, without p300: recombinant MKP-1, immunoblot; for dephosphorylation of phospho-p38, effect of adding p300: recombinant MKP-1 acetylated with p300, immunoblot
In short: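 Recombinant His-MKP-1 made from pRSET-His-MKP-1 by in vitro transcription and translation. It was incubated with recombinant p300 and cold acetyl-CoA, or with control. It was then incubated with recombinant phospho-p38, and remaining phospho-p38 was detected by immunoblotting.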

p38 = assay: Phospho-p38 in MKP-1 KO MEFs rescued with MKP-1; assay type: cell-based, mouse; conditions: 4-HT, then LPS and TSA 1 h
In short: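 MKP-1−/− fibroblasts were immortalized with SV40 T-antigen and transfected with MKP-1(WT)-ERα or MKP-1(K57R)-ERα. Expression was induced with 200 nM 4-hydroxytamoxifen, then cells were treated with LPS and TSA for 1 h. Lysates were immunoblotted for phospho-p38, total p38 and the ER tag.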

HEK293 cells = assay: Acetylation of HA-MKP-1 in HEK293 cells; assay type: cell-based; conditions: IP acetyl-lysine, blot HA
MKP-1 catalytic = assay type: biochemical; conditions: OMFP, A 477 nm, 30°C, 0–40 min, n = 2 ± SD
In short: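 Recombinant MKP-1 (0.66 μg) was acetylated or not with recombinant p300 HAT (2.5 μg) and 5 μl of 1 mM acetyl-CoA stock for 30 min at 30°C. Recombinant p38 (2 μg) or control was added for 1 h at 30°C. The substrate 3-O-methylfluorescein phosphate was then added and A477 nm monitored at 30°C. n = 2, ± SD.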

TNF-α = assay: LPS-induced TNF-α RNA in MKP-1 KO MEFs rescued with MKP-1; assay type: cell-based, mouse; conditions: 4-HT, then LPS and TSA 1 h; RT-PCR

**Q.** With `Oc1c2ccccc2c2c3c(cccc13)N=N2` [SP600125] as the molecule, how does the cytotoxicity (RAW macrophages) read?
**A.** not cytotoxic

**Q.** With peptidoglycan as the molecule, how does the “NOS2 expression, activation by TLR agonist alone” value (NOS2) read?
**A.** can activate NOS2 expression in macrophages

**Q.** With `C[S+]([O-])c1ccc(-c2nc(-c3ccncc3)c(-c3ccc(F)cc3)[nH]2)cc1` (centres unmarked) [SB203580] as the molecule, how does the cytotoxicity (RAW macrophages) read?
**A.** not cytotoxic

**Q.** With “RFSTIVRRRARGAMGLEHIVPNAELRGRLLA [MKP-1(47–76)(K57R)]” as the molecule, how does the “acetylation of peptide by p300” value (p300 HAT domain) read?
**A.** p300 cannot acetylate MKP-1(47–76)(K57R)

**Q.** With “RFSTIVRRRAKGAMGLEHIVPNAELRGRLLA [MKP-1(47–76)(WT)]” as the molecule, how does the “acetylation of peptide by p300” value (p300 HAT domain) read?
**A.** p300 acetylates MKP-1(47–76)

**Q.** Which cytotoxicity (RAW macrophages) does the source give for `N#CC(=C(/N)Sc1ccccc1N)/C(C#N)=C(/N)Sc1ccccc1N` [U0126] here?
**A.** not cytotoxic

B1: MKP-1(WT): recombinant or ectopically expressed wild-type MKP-1 (protein)
chain: MVMEVGILDAGGLRALLREGAAQCLLLDCRSFFAFNAGHIAGSVNVRFSTIVRRRAKGAMGLEHIVPNAELRGRLLAGAYHAVVLLDERSASLDGAKRDGTLALAAGALCREARSTQVFFLQGGYEAFSASCPELCSKQSTPTGLSLPLSTSVPDSAESGCSSCSTPLYDQGGPVEILSFLYLGSAYHASRKDMLDALGITALINVSANCPNHFEGHYQYKSIPVEDNHKADISSWFNEAIDFIDSIKDAGGRVFVHCQAGISRSATICLAYLMRTNRVKLDEAFEFVKQRRSIISPNFSFMGQLLQFESQVLAPHCSAEAGSPAMAVLDRGTSTTTVFNFPVSIPVHPTNSALNYLKSPITTSPSC
modifications: left off: ERα ligand-binding domain, end not stated, kept
**Q.** For B1, which “dephosphorylation of phospho-p38, without p300” value (phospho-p38) is on record?
**A.** reduces phosphorylation of p38

**Q.** And the “dephosphorylation of phospho-p38, effect of adding p300” value (phospho-p38)?
**A.** further decrease in phosphorylation of p38

**Q.** What about the “effect of TSA on phospho-p38 in MKP-1 KO MEFs after ectopic expression” value (p38) of the same molecule?
**A.** restores the ability of TSA to decrease phospho-p38 levels

B2: HA-MKP-1(K57R) (protein, UniProt P28562 1-367, looked up, variant K57R)
Dual specificity protein …: MVMEVGTLDAGGLRALLGERAAQCLLLDCRSFFAFNAGHIAGSVNVRFSTIVRRRARGAMGLEHIVPNAELRGRLLAGAYHAVVLLDERSAALDGAKRDGTLALAAGALCREARAAQVFFLKGGYEAFSASCPELCSKQSTPMGLSLPLSTSVPDSAESGCSSCSTPLYDQGGPVEILPFLYLGSAYHASRKDMLDALGITALINVSANCPNHFEGHYQYKSIPVEDNHKADISSWFNEAIDFIDSIKNAGGRVFVHCQAGISRSATICLAYLMRTNRVKLDEAFEFVKQRRSIISPNFSFMGQLLQFESQVLAPHCSAEAGSPAMAVLDRGTSTTTVFNFPVSIPVHSTNSALSYLQSPITTSPSC
modifications: HA tag
**Q.** With B2 as the molecule, how does the “acetylation of HA-MKP-1 in cells in response to LPS and TSA” value (HEK293 cells) read?
**A.** MKP-1(K57R) is not

B3: MKP-1: Recombinant MKP-1, acetylated or not with p300 and acetyl-CoA (protein, UniProt P28562 1-367, looked up)
Dual specificity protein …: B2 Dual specificity protein … with R57K
modifications: optionally acetylated
**Q.** Which “phosphatase activity, effect of recombinant p38” value (MKP-1 catalytic) does the source give for B3 here?
**A.** increases the phosphatase activity of MKP-1

**Q.** And the “increase of phosphatase activity by acetylation in the presence of p38” value (MKP-1 catalytic; p300 and acetyl-CoA 30 min at 30°C, then p38 1 h at 30°C)?
**A.** ~125% and > 100%

**Q.** And the “phosphatase activity, effect of acetylation without p38” value (MKP-1 catalytic; p300 and acetyl-CoA)?
**A.** negligible effect on phosphatase activity; also recorded: does not affect phosphatase activity of the enzyme alone

B4: MKP-1(K57R) (protein, UniProt P28562 1-367, looked up, variant K57R)
Dual specificity protein …: B2 Dual specificity protein …
**Q.** With B4 as the molecule, how does the “dephosphorylation of phospho-p38, without p300” value (phospho-p38) read?
**A.** can decrease the phosphorylation of p38

**Q.** What about the “dephosphorylation of phospho-p38, effect of adding p300” value (phospho-p38) of the same molecule?
**A.** no further effect on MKP-1 dephosphorylation of p38

**Q.** And the “effect of TSA on phospho-p38 in MKP-1 KO MEFs after ectopic expression” value (p38)?
**A.** cannot restore the effects of TSA upon phospho-p38

**Q.** What about the “effect of TSA on LPS-induced TNF-α in MKP-1 KO MEFs after ectopic expression” value (TNF-α) of the same molecule?
**A.** not with MKP-1(K57R)
